Reference: ChEMBL document CHEMBL1140106, “Blocking estrogen signaling after the hormone: pyrimidine-core inhibitors of estrogen receptor-coactivator binding” (J Med Chem, 2008)

Key:
Estrogen receptor [1] = molecular target: T1, Estrogen receptor (Homo sapiens, UniProt P03372); experiment: Binding affinity to ERalpha assessed as inhibition of fluorescein-labeled nuclear receptor domain of steroid receptor coactivator 3 by TR-FRET assay
T1 sequence (P03372 whole entry): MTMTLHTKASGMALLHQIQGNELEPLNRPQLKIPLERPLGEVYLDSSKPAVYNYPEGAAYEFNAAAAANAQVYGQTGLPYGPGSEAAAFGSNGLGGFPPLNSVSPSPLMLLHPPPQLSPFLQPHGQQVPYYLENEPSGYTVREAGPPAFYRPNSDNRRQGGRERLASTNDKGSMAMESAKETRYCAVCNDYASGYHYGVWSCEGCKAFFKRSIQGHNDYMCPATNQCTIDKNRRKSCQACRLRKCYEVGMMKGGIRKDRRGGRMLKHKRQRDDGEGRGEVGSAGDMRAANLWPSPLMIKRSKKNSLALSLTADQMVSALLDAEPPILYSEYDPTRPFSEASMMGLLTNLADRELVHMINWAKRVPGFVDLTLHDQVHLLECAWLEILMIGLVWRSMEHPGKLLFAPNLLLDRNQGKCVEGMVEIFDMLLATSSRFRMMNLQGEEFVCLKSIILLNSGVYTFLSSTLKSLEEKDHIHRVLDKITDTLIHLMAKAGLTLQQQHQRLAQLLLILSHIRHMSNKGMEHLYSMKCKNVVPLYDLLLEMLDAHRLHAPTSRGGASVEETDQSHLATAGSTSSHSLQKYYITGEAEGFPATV
Summary of the method: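 Fluorescein-SRC-3-NRD (50 nM) was then added for 1 h at room temperature in the dark. Buffer: 20 mM Tris pH 7.5, 0.01% NP40, 50 mM NaCl. SRC-1 Box II peptide served as positive control.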

Estrogen receptor beta = Estrogen receptor beta (Homo sapiens, UniProt Q92731); experiment: Binding affinity to ERbeta assessed as inhibition of fluorescein-labeled nuclear receptor domain of steroid receptor coactivator 3 by TR-FRET assay
Estrogen receptor beta, sequence (Q92731 whole entry, the tested form may be a part): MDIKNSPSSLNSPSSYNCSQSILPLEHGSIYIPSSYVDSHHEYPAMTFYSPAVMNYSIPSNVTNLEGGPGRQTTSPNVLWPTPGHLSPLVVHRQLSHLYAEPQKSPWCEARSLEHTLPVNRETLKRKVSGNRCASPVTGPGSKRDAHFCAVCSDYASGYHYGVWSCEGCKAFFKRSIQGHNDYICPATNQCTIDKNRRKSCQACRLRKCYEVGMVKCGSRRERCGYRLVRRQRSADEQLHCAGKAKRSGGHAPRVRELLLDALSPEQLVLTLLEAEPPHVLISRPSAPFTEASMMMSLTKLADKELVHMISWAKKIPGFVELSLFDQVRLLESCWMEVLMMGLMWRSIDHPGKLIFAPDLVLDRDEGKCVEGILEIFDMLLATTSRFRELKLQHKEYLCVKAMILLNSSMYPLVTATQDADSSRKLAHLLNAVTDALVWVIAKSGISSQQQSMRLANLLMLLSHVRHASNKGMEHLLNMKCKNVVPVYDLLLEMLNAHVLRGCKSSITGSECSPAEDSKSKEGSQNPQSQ

Estrogen receptor [2] = molecular target: T1, Estrogen receptor; experiment: Antagonist activity at ERalpha in human HEC1 cells assessed as inhibition of estrogen-induced transcriptional activity after 24 hrs by reporter gene assay; assay type: functional, cell-based, HEC-1
Summary of the method: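 HEC-1 cells, which lack endogenous ER, were lipofectin-transfected with full-length ERα vector, 2ERE-luciferase reporter and pCMV β-gal as internal control. After 6 h the medium was changed to 5% charcoal-dextran-treated calf serum with ligands.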

Row | SMILES | Ki (Estrogen receptor [1]) [µM] | Ki (Estrogen receptor beta) [µM] | IC50 (Estrogen receptor [2]) [µM]
1 | CC(C)CCc1cc(NCC(C)C)nc(SCC(C)C)n1 | > 1000 | > 1000 | –
2 | c1ccc(CCc2cc(CCc3ccccc3)nc(NCc3cccc4ccccc34)n2)cc1 | > 1000 | > 1000 | > 1000
3 | CC(C)CNc1nc(CCc2ccccc2)cc(CCc2ccccc2)n1 | > 1000 | > 1000 | > 1000
4 | CC(C)CNc1cc(NCC(C)C)ncn1 | > 1000 | – | –
5 | CC(C)CCc1nc(NCC(C)C)cc(NCC(C)C)n1 | > 1000 | > 1000 | –
6 | c1ccc(CNc2cc(CCc3cccc4ccccc34)nc(NCc3ccccc3)n2)cc1 | > 1000 | > 1000 | –
7 | CC(C)CCc1cc(NCC(C)C)nc(NCc2cccc3ccccc23)n1 | – | > 1000 | –
8 | CC(C)(C)OC(=O)N(Cc1cccc2ccccc12)c1cc(CCc2ccccc2)nc(NCc2cccc3ccccc23)n1 | > 1000 | > 1000 | > 1000
9 | CC(C)CNc1cc(CCc2cccc3ccccc23)nc(N(C)CC(C)C)n1 | > 1000 | > 1000 | –
10 | CC(C)CNc1cc(CCc2cccc3ccccc23)nc(NCc2ccccc2)n1 | > 1000 | > 1000 | –
11 | CC(C)CNc1nc(CCc2cccc3ccccc23)cc(N(CC(C)C)C(=O)OC(C)(C)C)n1 | > 1000 | > 1000 | > 1000
12 | c1ccc(CCc2cc(CCc3ccccc3)nc(NCc3ccccc3)n2)cc1 | > 1000 | > 1000 | –
13 | CC(C)COc1cc(CCc2ccccc2)nc(OCC(C)C)n1 | > 1000 | > 1000 | > 1000
14 | C(=C\c1cc(NCc2ccccc2)nc(NCc2cccc3ccccc23)n1)/c1ccccc1 | > 1000 | > 1000 | –
15 | CC(C)CN(C)c1cc(CCc2ccccc2)nc(N(C)CC(C)C)n1 | > 1000 | > 1000 | –
16 | CC(C)CNc1cc(CCc2cccc3ccccc23)nc(NCC(C)C)n1 | 2.5 | > 1000 | 2.1
17 | CC(C)CN(C(=O)OC(C)(C)C)c1cc(CCc2cccc3ccccc23)nc(NCc2ccccc2)n1 | > 1000 | > 1000 | –
18 | CC(C)CCc1cc(N(CC(C)C)C(=O)OC(C)(C)C)nc(NCc2ccccc2)n1 | > 1000 | > 1000 | –
19 | CC(C)CN(C)c1cc(CCc2cccc3ccccc23)nc(N(C)CC(C)C)n1 | > 1000 | > 1000 | –
20 | CC(C)CNc1nc(CCc2ccccc2)cc(N(C)CC(C)C)n1 | – | > 1000 | –
21 | CC(C)CCc1cc(S(=O)(=O)CC(C)C)nc(S(=O)(=O)CC(C)C)n1 | > 1000 | > 1000 | –
22 | CC(C)CSc1cc(SCC(C)C)nc(SCC(C)C)n1 | – | > 1000 | > 1000
23 | CC(C)(C)OC(=O)N(Cc1cccc2ccccc12)c1cc(CCc2cccc3ccccc23)nc(NCc2ccccc2)n1 | > 1000 | > 1000 | –
24 | CC(C)CCc1cc(CCC(C)C)nc(NCc2cccc3ccccc23)n1 | > 1000 | > 1000 | –
25 | C(=C\c1cc(/C=C/c2ccccc2)nc(NCc2ccccc2)n1)/c1ccccc1 | > 1000 | > 1000 | > 1000

Row | SMILES | Ki (Estrogen receptor [1]) [µM] | Ki (Estrogen receptor beta) [µM] | IC50 (Estrogen receptor [2]) [µM]
26 | CC(C)CCc1cc(NCc2ccccc2)nc(NCc2cccc3ccccc23)n1 | > 1000 | > 1000 | > 1000
27 | CC(C)(C)OC(=O)N(Cc1cccc2ccccc12)c1cc(/C=C/c2ccccc2)nc(NCc2cccc3ccccc23)n1 | > 1000 | > 1000 | –
28 | CC(C)CNc1nc(/C=C/c2ccccc2)cc(N(Cc2ccccc2)C(=O)OC(C)(C)C)n1 | > 1000 | 132 | –
29 | CC(C)CNc1cc(CCc2ccccc2)nc(N(C)CC(C)C)n1 | > 1000 | > 1000 | –
30 | CC(C)CNc1cc(CCc2cccc3ccccc23)nc(NCc2cccc3ccccc23)n1 | > 1000 | > 1000 | –
31 | c1ccc(CNc2cc(NCc3ccccc3)nc(NCc3ccccc3)n2)cc1 | > 1000 | > 1000 | –
32 | CC(C)CCc1cc(N(C)CC(C)C)nc(N(C)CC(C)C)n1 | > 1000 | > 1000 | –
33 | CC(C)(C)OC(=O)N(Cc1ccccc1)c1cc(CCc2cccc3ccccc23)nc(NCc2cccc3ccccc23)n1 | > 1000 | > 1000 | –
34 | CC(C)CN(C(=O)OC(C)(C)C)c1cc(CCc2cccc3ccccc23)nc(NCc2cccc3ccccc23)n1 | > 1000 | > 1000 | –
35 | CC(C)CCc1cc(SCC(C)C)nc(SCC(C)C)n1 | > 1000 | > 1000 | –
36 | C(=C\c1cc(/C=C/c2ccccc2)nc(NCc2cccc3ccccc23)n1)/c1ccccc1 | > 1000 | > 1000 | –
37 | CC(C)CNc1nc(CCc2cccc3ccccc23)cc(N(C)CC(C)C)n1 | – | > 1000 | –
38 | CC(C)CCc1cc(N(Cc2ccccc2)C(=O)OC(C)(C)C)nc(NCC(C)C)n1 | > 1000 | > 1000 | –
39 | CC(C)CCc1cc(N(Cc2cccc3ccccc23)C(=O)OC(C)(C)C)nc(NCC(C)C)n1 | > 1000 | > 1000 | –
40 | CC(C)CCc1cc(SCc2ccccc2)nc(SCc2ccccc2)n1 | > 1000 | > 1000 | –
41 | CC(C)CNc1cc(SCC(C)C)nc(NCC(C)C)n1 | > 1000 | > 1000 | –
42 | CC(C)CNc1cc(/C=C/c2ccccc2)nc(N(C)CC(C)C)n1 | > 1000 | > 1000 | –
43 | CC(C)CNc1nc(CCc2cccc3ccccc23)cc(N(Cc2ccccc2)C(=O)OC(C)(C)C)n1 | > 1000 | > 1000 | –
44 | CC(C)CNc1nc(CCc2cccc3ccccc23)cc(NCc2ccccc2)n1 | > 1000 | > 1000 | –
45 | CC(C)CCc1cc(OCC(C)C)nc(OCC(C)C)n1 | > 1000 | > 1000 | –
46 | c1ccc(CNc2nc(CCc3cccc4ccccc34)cc(NCc3cccc4ccccc34)n2)cc1 | > 1000 | > 1000 | –
47 | CC(C)CNc1cc(CCc2ccccc2)nc(NCc2ccccc2)n1 | – | > 1000 | –
48 | CC(C)CNc1nc(CCc2cccc3ccccc23)cc(NCc2cccc3ccccc23)n1 | > 1000 | > 1000 | –
49 | CC(C)CCc1cc(N(Cc2ccccc2)C(=O)OC(C)(C)C)nc(NCc2cccc3ccccc23)n1 | > 1000 | > 1000 | –
50 | c1ccc(CCc2cc(NCc3ccccc3)nc(NCc3cccc4ccccc34)n2)cc1 | > 1000 | > 1000 | –

Row | SMILES | Ki (Estrogen receptor [1]) [µM] | Ki (Estrogen receptor beta) [µM] | IC50 (Estrogen receptor [2]) [µM]
51 | CC(C)CCc1cc(NCC(C)C)nc(S(=O)(=O)CC(C)C)n1 | > 1000 | > 1000 | –
52 | CC(C)CN(C(=O)OC(C)(C)C)c1cc(CCc2ccccc2)nc(NCc2ccccc2)n1 | > 1000 | > 1000 | –
53 | O=S(=O)(Cc1ccccc1)c1cc(CCc2ccccc2)nc(S(=O)(=O)Cc2ccccc2)n1 | > 1000 | > 1000 | –
54 | CC(C)CNc1cc(NCC(C)C)nc(CCc2cccc3ccccc23)n1 | > 1000 | > 1000 | –
55 | CC(C)CCc1cc(N(C)CC(C)C)nc(NCC(C)C)n1 | > 1000 | > 1000 | –
56 | CC(C)CS(=O)(=O)c1cc(CCc2ccccc2)nc(S(=O)(=O)CC(C)C)n1 | > 1000 | > 1000 | –
57 | c1ccc(CCc2cc(SCc3ccccc3)nc(SCc3ccccc3)n2)cc1 | > 1000 | > 1000 | –
58 | CC(C)CCc1cc(CCC(C)C)nc(NCC(C)C)n1 | > 1000 | > 1000 | –
59 | CC(C)CNc1cc(S(=O)(=O)CC(C)C)nc(NCC(C)C)n1 | > 1000 | > 1000 | –
60 | CC(C)CCc1nc(NCc2ccccc2)cc(NCC(C)C)n1 | > 1000 | > 1000 | –
61 | C(=C\c1cc(NCc2cccc3ccccc23)nc(NCc2cccc3ccccc23)n1)/c1ccccc1 | > 1000 | > 1000 | –
62 | CC(C)CCc1cc(N(CC(C)C)C(=O)OC(C)(C)C)nc(NCc2cccc3ccccc23)n1 | > 1000 | > 1000 | –
63 | CC(C)CSc1cc(CCc2ccccc2)nc(SCC(C)C)n1 | > 1000 | > 1000 | –
64 | CC(C)CNc1cc(OCC(C)C)nc(NCC(C)C)n1 | > 1000 | > 1000 | –
65 | c1ccc(CNc2cc(CCc3cccc4ccccc34)nc(NCc3cccc4ccccc34)n2)cc1 | > 1000 | > 1000 | –
66 | CC(C)CNc1nc(CCc2ccccc2)cc(NCc2cccc3ccccc23)n1 | > 1000 | > 1000 | –
67 | CC(C)CCc1cc(S(=O)(=O)Cc2ccccc2)nc(S(=O)(=O)Cc2ccccc2)n1 | > 1000 | > 1000 | –
68 | CC(C)CCc1cc(NCc2cccc3ccccc23)nc(NCC(C)C)n1 | – | > 1000 | –
69 | CCc1cc(NCC(C)C)nc(NCC(C)C)n1 | – | > 1000 | –
70 | CC(C)CN(C)c1cc(/C=C/c2ccccc2)nc(N(C)CC(C)C)n1 | > 1000 | > 1000 | –
71 | CC(C)CNc1nc(CCc2ccccc2)cc(N(Cc2ccccc2)C(=O)OC(C)(C)C)n1 | > 1000 | > 1000 | –
72 | CC(C)CCc1cc(N(Cc2cccc3ccccc23)C(=O)OC(C)(C)C)nc(NCc2ccccc2)n1 | > 1000 | > 1000 | –
73 | CC(C)CNc1nc(CCc2cccc3ccccc23)cc(N(Cc2cccc3ccccc23)C(=O)OC(C)(C)C)n1 | > 1000 | > 1000 | –
